MEX-5 binding = MEX-5 zinc finger RNA-binding disruptors – biochemical, C. elegans, fluorescence polarization, MLPCN library, primary screen; MEX-5/FITC-TCR2 RNA binding; stronger effect = lower value; activity score (negative = inhibition of binding), % at 10 µM; 300,000 tested, 0.38% active;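 active = inhibition past about -25% in most replicates, and total fluorescence under double the plate's negative control median, limit read from the data; inconclusive = replicates evenly split on the limit, or fluorescence at least double controls; inactive = too little inhibition in most replicates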;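 note: 0% = DMSO and -100% = 5 µM competing unlabeled TCR2 RNA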
PKD1 inh = inhibitors of human PKD1 kinase, biochemical, fluorescence polarization | AID 797, 2007 | Serine/threonine-protein kinase D1 (Homo sapiens), Q15139 | PKD1 kinase fluorescence polarization assay | 200,000 tested, 0.056% active | inhibition, % (test concentration not listed)
EBV gp42 block = Epstein-Barr virus gp42 inhibitors, primary screen, biochemical, uHTS, fluorescence polarization; Fluorescence polarization binding assay, mP read-out; inhibition, % (tested at 21.74 µM); 220,000 tested, 0.42% active
Target sequence (Q1HVG2 whole entry, looked up): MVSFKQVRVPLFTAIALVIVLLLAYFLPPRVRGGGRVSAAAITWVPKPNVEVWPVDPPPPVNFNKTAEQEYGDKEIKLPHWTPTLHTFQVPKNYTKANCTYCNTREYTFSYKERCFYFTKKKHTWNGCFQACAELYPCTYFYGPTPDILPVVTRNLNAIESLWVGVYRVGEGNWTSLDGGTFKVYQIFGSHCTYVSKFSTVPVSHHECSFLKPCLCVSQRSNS
Runt-SMMHC FRET = inhibitors of RUNX1 Runt–CBFb-SMMHC binding, primary screen, biochemical, FRET, Cerulean-Runt, Venus-CBFb-SMMHC, uHTS. 220,000 tested, 0.74% active. inhibition, % at 20 µM. Cerulean-Runt/Venus-CBFb-SMMHC FRET ratio 530/480, 1 h. AID 1434, 2008. Runt-related transcription factor 1 (Homo sapiens) + Core-binding factor subunit beta …;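 active = mean inhibition across duplicate retests at 20 µM reaching about 50%, limit read from the data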;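 note: 0% = DMSO wells and 100% = wells with excess untagged CBFb-SMMHC; inhibitors lower the FRET ratio by blocking Runt binding to CBFb-SMMHC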
Runt-CBFb FRET = inhibitors of RUNX1 Runt–CBFb binding, primary screen, biochemical, FRET, Cerulean-Runt, Venus-CBFb, uHTS; inhibition, % at 20 µM; Runt-related transcription factor 1 (Homo sapiens) + Core-binding factor subunit beta …; 220,000 tested, 0.46% active; Cerulean-Runt/Venus-CBFb FRET ratio 530/480, 1 h;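 active = inhibition over about 50% at 20 µM in the single-dose screen, limit read from the data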;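 note: 0% = DMSO wells and 100% = excess unlabeled CBFb competitor control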
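Assay system: Cerulean-Runt domain fusion protein, energy donor; Signal: fluorescence energy transfer, 422 nm excitation, 530/480 nm emission; Timing: 1 h compound exposure, room temperature; Control set: unlabeled CBFb; Medium: Tris buffer pH 7.5 with salts and BSA; Compound: single test concentration of 20 µM, 1% DMSO final; Probe or stimulus: Venus-CBFb 100 nM.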
RanGTP-Impb inh = inhibitors of RanGTP-importin-beta interaction, primary screen, biochemical, FRET, CFP-Ran, YFP-importin-beta, homogeneous; cell-free CFP-Ran/YFP-importin-beta FRET ratio; inhibition, % (no concentration beside the values); AID 2216, 2009; 300,000 tested, 1.1% active; Ran GTPase (GTP-bound) - importin-beta complex;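 active = more than half of the replicate wells show a fall in the fluorescence ratio signal beyond about 16%, limit read from the data, passing the limit was not always enough; inconclusive = exactly half of the replicate wells pass the set limit; inactive = fewer than half of replicates pass the limit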;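 note: 0% = DMSO wells and 100% = Ran loaded with GDP instead of GTP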
YIC FRET counter = YIC intramolecular FRET probe signal interference, dose response, counter-screen for RanGTP-importin-beta inhibitor project, biochemical, fluorescence FRET. shares compounds with RanGTP-Impb inh. Purified YIC probe, intramolecular FRET ratio YFP/CFP. IC50, µM. 1,000 tested, 40% active. AID 435026, 2010;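 active = fitted half-maximal inhibitory concentration no more than tenfold above the top dose tested; inconclusive = flat fit with 30 to 70% activity, or poor fit; inactive = half-maximal concentration beyond tenfold above the top dose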
* marks the source's active call; other numbers are inactive results; ? = inconclusive; / = no result shown. Shown are actives, neighbours in structure and some others; about 2% of the full set was active somewhere. Cut-off read from the data, not from the text of the source, unless noted: active = inhibition above about 50%; inactive = the rest.

SMILES	MEX-5 binding	PKD1 inh	EBV gp42 block	Runt-SMMHC FRET	Runt-CBFb FRET	RanGTP-Impb inh	YIC FRET counter
CCN(/N=C/C=C/c1ccccc1)c1cc(=O)n(C)c(=O)[nH]1	1	-3	-9	1	1	27*	>50
CC(=O)OCCN1C(=O)c2ccc(-c3nc4ccccc4c(=O)o3)cc2C1=O	-1	/	/	/	/	-3	/
Cc1c(Nc2nc3ccccc3nc2N2CCN(c3ccccc3)CC2)c(=O)n(-c2ccccc2)n1C	0	3	-20	-5	1	6	/
N#Cc1c(=O)c2nc(NCCCO)ncc2n2c(=O)c3ccccc3[nH]c12	2	8	-9	-152	-43	-37	/
CCOc1cc(-c2c(C#N)c(N)nc3c2CCc2ccccc2-3)ccc1O	1	-14	9	7	-3	0	/
CN(C)C=NC(=O)c1cc(C(=O)c2ccc(C(C)(C)C)cc2)c[nH]1	0	-6	6	2	0	27*	>50
CCn1c(=O)cc(N2CCCCC2)[nH]c1=O	1	-19	-4	0	1	23*	>50
O=C(O)c1ccccc1P(=O)(c1ccccc1)c1ccccc1	-2	-4	-1	-1	1	16*	>50
Cc1ccc(OCC(=O)NNc2c3ccccc3nc3ccccc23)cc1	-2	-6	17	24	5	36*	>50
Cc1cccc(NC(=O)c2cc3c(s2)-c2c(C)cccc2OC3)n1	-1	/	-16	61	-18	30*	7.3*
CCN1C(=O)C2(C(C#N)=C(N)Oc3n[nH]c(C(C)C)c32)c2ccccc21 (stereo not drawn)	1	4	-9	-12	1	26*	>50
Cc1ccc(NS(=O)(=O)c2cccc(C(=O)NNC(=O)c3ccco3)c2)c(C)c1	-7	/	/	/	/	2	/
CCOC(=O)c1sc(NC(=O)Nc2ccc(F)cc2)nc1C	0	9	11	2	1	18*	>50
CN1/C(=C\C(=O)c2cccc([N+](=O)[O-])c2)Sc2ccccc21	-6	/	/	/	/	-1	/
O=C(N/N=C/c1ccoc1)c1ccccc1O	-1	/	/	/	/	1	/
Cc1ccc(N=Cc2cc3c(cc2[N+](=O)[O-])OCO3)cc1[N+](=O)[O-]	0	/	/	/	/	20*	>50
N#CC1=C(N)Oc2cc(O)ccc2C1c1ccncc1 (stereo not drawn)	5	1	-3	-109	-38	-28	/
COc1ccc(C2C(C#N)=C(N)Oc3cc4c(cc32)OCO4)cc1 (stereo not drawn)	0	-3	-2	10	13	25*	>50
Cc1cc(NC(=O)CSc2nc(=O)n3cc(Cl)ccc3n2)no1	-11	/	/	/	/	-2	/
COc1ccccc1NC(=O)CN1CCN(CC(=O)Nc2ccc(C)c(F)c2)CC1	0	/	/	/	/	27*	>50
Cc1nn(Cc2ccc(C(=O)N3CCN(C(=O)c4ccco4)CC3)o2)c(C)c1[N+](=O)[O-]	-2	/	/	/	/	1	/
CC(=O)OCCCNc1cc(Sc2ccc(C)cc2)c2nonc2c1[N+](=O)[O-]	-7	0	-11	-89	-28	-1	/
COc1ccc(OC)c(-c2oc3ccccc3c(=O)c2O)c1	-1	-5	2	-6	1	1	/
CN1C(=O)N(C)c2cccc3cccc1c23	0	/	/	/	/	6	/
CC(=NC1CC1)c1c(-c2ccccc2)[nH]n(-c2nc3ccccc3s2)c1=O	0	6	-5	1	1	4	/
CC1(C)CC(=O)C/C(=N\NC(=O)C2CC23CCC3)C1 (stereo not drawn)	-13	5	10	1	2	18*	>50

Assay outcomes from PubChem BioAssay.
